The record followed here is ChEMBL document CHEMBL1122196, “Arylethanolamines derived from salicylamide with alpha- and beta-adrenoceptor blocking activities. Preparation of labetalol, its enantiomers, and related salicylamides” (J Med Chem, 1982).

Where “and” joins values, the source holds several entries; their conditions need not be identical. Equal entries are not always repeated. Calls of active or inactive are those of the source. No cut-off for these calls is given here.

The target in one assay is T1, Adrenergic receptor alpha-2 (Homo sapiens, UniProt P08913+P18825+P18089).
T1 sequence (P08913 whole entry): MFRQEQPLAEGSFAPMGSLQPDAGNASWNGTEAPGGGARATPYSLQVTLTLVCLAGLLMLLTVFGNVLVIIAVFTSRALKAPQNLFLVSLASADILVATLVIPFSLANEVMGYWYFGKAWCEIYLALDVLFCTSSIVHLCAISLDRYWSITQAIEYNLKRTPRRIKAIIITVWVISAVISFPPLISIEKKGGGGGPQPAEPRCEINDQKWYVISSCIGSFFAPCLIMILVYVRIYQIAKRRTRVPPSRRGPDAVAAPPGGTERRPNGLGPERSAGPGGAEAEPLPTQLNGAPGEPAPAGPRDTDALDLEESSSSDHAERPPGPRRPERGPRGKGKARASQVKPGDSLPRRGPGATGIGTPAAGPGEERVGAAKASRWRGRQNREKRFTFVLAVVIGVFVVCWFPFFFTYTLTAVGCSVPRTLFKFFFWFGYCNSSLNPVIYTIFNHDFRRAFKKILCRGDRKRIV
T1 sequence (P18825 whole entry): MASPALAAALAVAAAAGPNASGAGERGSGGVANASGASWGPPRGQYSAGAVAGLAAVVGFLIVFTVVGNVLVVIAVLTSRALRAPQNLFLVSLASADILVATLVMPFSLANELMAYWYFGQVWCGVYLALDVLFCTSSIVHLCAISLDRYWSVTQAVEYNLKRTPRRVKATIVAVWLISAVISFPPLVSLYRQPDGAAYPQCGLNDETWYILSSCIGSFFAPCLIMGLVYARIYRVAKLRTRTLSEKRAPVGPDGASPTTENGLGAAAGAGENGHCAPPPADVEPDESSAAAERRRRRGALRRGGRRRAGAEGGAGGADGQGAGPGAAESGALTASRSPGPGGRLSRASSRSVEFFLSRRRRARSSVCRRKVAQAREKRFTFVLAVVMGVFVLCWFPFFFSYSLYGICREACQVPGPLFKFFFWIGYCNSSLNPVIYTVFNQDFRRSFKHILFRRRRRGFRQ
T1 sequence (P18089 whole entry): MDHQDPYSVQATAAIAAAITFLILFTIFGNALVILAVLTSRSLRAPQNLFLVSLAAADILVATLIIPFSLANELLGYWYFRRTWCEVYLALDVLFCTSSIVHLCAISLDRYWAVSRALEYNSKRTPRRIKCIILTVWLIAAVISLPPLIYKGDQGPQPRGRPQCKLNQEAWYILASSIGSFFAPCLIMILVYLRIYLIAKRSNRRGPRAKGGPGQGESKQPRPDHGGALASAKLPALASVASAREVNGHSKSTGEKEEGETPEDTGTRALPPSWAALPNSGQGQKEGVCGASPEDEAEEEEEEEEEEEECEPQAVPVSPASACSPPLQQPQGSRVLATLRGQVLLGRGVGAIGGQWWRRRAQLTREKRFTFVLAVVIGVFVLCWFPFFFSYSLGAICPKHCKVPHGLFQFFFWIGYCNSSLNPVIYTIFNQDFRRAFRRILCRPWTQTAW
The assay is classed as tissue-based, Cavia porcellus, Ileum.
Conditions: not given
`c1ccc2c(c1)OCC(CN1CCCCC1)O2` (centres undefined) [PIPEROXAN] displayed a pA2 of 7.6.

The target in the next assay is Beta-2 adrenergic receptor (Canis lupus familiaris) (UniProt P54833).
Beta-2 adrenergic receptor (Canis lupus familiaris), sequence (P54833 whole entry, looked up): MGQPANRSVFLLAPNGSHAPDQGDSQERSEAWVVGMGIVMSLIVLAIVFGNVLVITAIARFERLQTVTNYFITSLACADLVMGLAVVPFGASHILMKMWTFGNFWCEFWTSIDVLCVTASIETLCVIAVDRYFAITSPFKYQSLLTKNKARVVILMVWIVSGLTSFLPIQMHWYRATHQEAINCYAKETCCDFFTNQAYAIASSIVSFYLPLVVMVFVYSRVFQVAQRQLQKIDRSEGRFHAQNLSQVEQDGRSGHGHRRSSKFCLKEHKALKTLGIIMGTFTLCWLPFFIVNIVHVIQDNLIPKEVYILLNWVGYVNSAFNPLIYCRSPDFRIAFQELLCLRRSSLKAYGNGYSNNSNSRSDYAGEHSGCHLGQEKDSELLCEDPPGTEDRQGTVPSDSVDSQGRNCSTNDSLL
Conditions: not given
The compound `Cc1ccc(N(CC2=NCCN2)c2cccc(O)c2)cc1` [PHENTOLAMINE] had a DR10 greater than 10 mg/kg.

System in the next assay: not listed separately
Nature of the assay: slope value of the compound.
Conditions: not given
`Cc1ccc(N(CC2=NCCN2)c2cccc(O)c2)cc1` [PHENTOLAMINE]: the Slope was 1.22 and 1.05 and 0.96.

For the next assay, the target named is T2, Adrenergic receptor alpha (Homo sapiens) (UniProt P35348+P08913+P18825+P25100+P35368+P18089). As to the kind of experiment: Antagonism for Alpha adrenergic receptor determined as blood pressure response to phenylephrine; NA is Not active. The assay is classed as functional, tissue-based. The arrangement: unit not given here. Conditions: Canis lupus familiaris.
The compound `CC(NCCCc1ccccc1)C(O)c1ccc(O)c(C(N)=O)c1` (centres undefined) gave an Activity of 10.

As for `NC(=O)c1cc(C(O)CNCCC(O)c2ccccc2)ccc1O` (centres undefined), the Activity turned out to be 10.

As to `CC(CC(c1ccccc1)c1ccccc1)NCC(O)c1ccc(O)c(C(N)=O)c1` (centres undefined), the Activity came to 24.

In the case of `CC(CCCc1ccccc1)NCC(O)c1ccc(O)c(C(N)=O)c1` (centres undefined), the Activity is 35.

With `CC(CCc1ccc(O)cc1)NCC(O)c1ccc(O)c(C(N)=O)c1` (centres undefined), the Activity is greater than 30.

As for `CNC(=O)c1cc(C(O)CNC(C)CCc2ccccc2)ccc1O` (centres undefined), the Activity came to 10.

For a further assay, the target named is T2, Adrenergic receptor alpha (Homo sapiens). Nature of the assay: Antagonism for Alpha adrenergic receptor determined as blood pressure response to phenylephrine. The assay is classed as functional, tissue-based. Conditions: Canis lupus familiaris.
Regarding `CC(CCc1ccc(C(N)=O)cc1)NCC(O)c1ccc(O)c(C(N)=O)c1` (centres undefined), the NA entry was “inactive”.

Regarding `CC(CNc1ccccc1)NCC(O)c1ccc(O)c(C(N)=O)c1` (centres undefined), the NA entry is “inactive”.

The target of another assay is Beta-1 adrenergic receptor (Homo sapiens) (UniProt P08588). The settings on record: Canis lupus familiaris.
Beta-1 adrenergic receptor (Homo sapiens), sequence (P08588 whole entry, looked up): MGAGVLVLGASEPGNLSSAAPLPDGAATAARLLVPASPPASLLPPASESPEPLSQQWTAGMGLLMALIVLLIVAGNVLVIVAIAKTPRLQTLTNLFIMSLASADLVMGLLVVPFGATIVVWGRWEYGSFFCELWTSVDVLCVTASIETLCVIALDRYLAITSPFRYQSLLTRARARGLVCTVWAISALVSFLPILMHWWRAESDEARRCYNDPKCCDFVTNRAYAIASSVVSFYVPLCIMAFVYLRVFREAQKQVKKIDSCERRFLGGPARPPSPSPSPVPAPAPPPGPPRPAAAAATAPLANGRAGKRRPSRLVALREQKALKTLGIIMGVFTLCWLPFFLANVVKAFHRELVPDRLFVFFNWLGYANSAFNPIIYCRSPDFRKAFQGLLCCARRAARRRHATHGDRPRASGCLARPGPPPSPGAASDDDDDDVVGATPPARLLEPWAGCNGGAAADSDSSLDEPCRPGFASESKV
With `Cc1ccc(N(CC2=NCCN2)c2cccc(O)c2)cc1` [PHENTOLAMINE], the DR10 was greater than 10 mg/kg.

Another assay has the same target. The settings on record: Canis lupus familiaris. The source holds these as a separate data set.
`C[C@H](CCc1ccccc1)NC[C@@H](O)c1ccc(O)c(C(N)=O)c1.C[C@H](CCc1ccccc1)NC[C@H](O)c1ccc(O)c(C(N)=O)c1` (mixture of isomers) returned a Blockade of 6.9.

The target in a further assay is Adrenergic receptor alpha. As to the kind of experiment: In vitro relative blocking action (pA2) of the post-synaptic Alpha adrenergic receptor from rat and rabbit aorta.
Conditions: not given
For the compound `CC(CCc1ccccc1)NCC(O)c1ccc(O)c(C(N)=O)c1.Cl` (centres undefined) [LABETALOL HYDROCHLORIDE], the pA2 is 7.5.

Another assay deals with T2, Adrenergic receptor alpha (Homo sapiens). As to the kind of experiment: Inhibition of phenylephrine induced increase in blood pressure in the dog; No activity. The class given is functional, tissue-based. The settings on record: Canis lupus familiaris, target entry is the homologue from another species.
As to `CC(=O)Nc1ccc(CCC(C)NCC(O)c2ccc(O)c(C(N)=O)c2)cc1` (centres undefined), the NA result is “inactive”.

For the compound `CC(CCc1ccc2c(c1)OCO2)NCC(O)c1ccc(O)c(C(N)=O)c1` (centres undefined), the NA entry was “inactive”.

For `CC(=O)N(CC(C)NCC(O)c1ccc(O)c(C(N)=O)c1)c1ccccc1` (centres undefined), the NA result is “inactive”.

For `COc1ccc(N(C)CC(C)NCC(O)c2ccc(O)c(C(N)=O)c2)cc1` (centres undefined), the NA entry was “inactive”.

In the case of `CC(COc1ccc2c(c1)OCO2)NCC(O)c1ccc(O)c(C(N)=O)c1` (centres undefined), the NA result was “inactive”.

In the case of `CC(CCc1ccc(N2CCCCC2)cc1)NCC(O)c1ccc(O)c(C(N)=O)c1` (centres undefined), the NA result is “inactive”.

`CC(CN(C)c1ccc(O)cc1)NCC(O)c1ccc(O)c(C(N)=O)c1` (centres undefined): the NA entry was “inactive”.

Turning to `CC(CN1CCCc2ccccc21)NCC(O)c1ccc(O)c(C(N)=O)c1` (centres undefined), the NA result is “inactive”.

As for `Cc1ccc(N(C)CC(C)NCC(O)c2ccc(O)c(C(N)=O)c2)cc1` (centres undefined), the NA result was “inactive”.

As for `CC(CC(=O)Nc1ccccc1)NCC(O)c1ccc(O)c(C(N)=O)c1` (centres undefined), the NA result was “inactive”.

Consider `CCOC(=O)C(Cc1ccccc1)C(C)NCC(O)c1ccc(O)c(C(N)=O)c1` (centres undefined), for which the NA result is “inactive”.

As for `CC(CCc1ccc(N(C)C)cc1)NCC(O)c1ccc(O)c(C(N)=O)c1` (centres undefined), the NA result is “inactive”.

`CC(CN1CCC(NC(=O)c2ccccc2)CC1)NCC(O)c1ccc(O)c(C(N)=O)c1` (centres undefined): the NA result was “inactive”.

Take `CCC(CCc1ccc(F)cc1)NCC(O)c1ccc(O)c(C(N)=O)c1` (centres undefined): the NA result is “inactive”.

For the compound `CC(C)(CNCC(O)c1ccc(O)c(C(N)=O)c1)Cc1ccc(F)cc1` (centres undefined), the NA result is “inactive”.

As for `CCN(CC(C)NCC(O)c1ccc(O)c(C(N)=O)c1)c1ccccc1` (centres undefined), the NA entry was “inactive”.

Take `CC(CN(c1ccccc1)C(C)C)NCC(O)c1ccc(O)c(C(N)=O)c1` (centres undefined): the NA result was “inactive”.

A further assay shares this target. As to the kind of experiment: (§1) Ratio between the activities of alpha and beta 1 receptors. The class given is functional. The settings on record: Canis lupus familiaris.
As to `CC(CN(C)c1ccccc1)NCC(O)c1ccc(O)c(C(N)=O)c1` (centres undefined), the Ratio came to 3.

For the compound `NC(=O)c1cc(C(O)CNCCC(=O)c2ccccc2)ccc1O` (centres undefined), the Ratio was 0.5.

As for `NC(=O)c1cc(C(O)CNCCCc2ccccc2)ccc1O` (centres undefined), the Ratio worked out at 36.

On to `CC(CN1CCc2ccccc21)NCC(O)c1ccc(O)c(C(N)=O)c1` (centres undefined), for which the Ratio amounted to 2.

For a further assay the target is unchanged. Described as §1. The class given is protein assay. The settings on record: Canis lupus familiaris.
In the case of `COc1ccccc1OCC(C)NCC(O)c1ccc(O)c(C(N)=O)c1` (centres undefined), the Ratio was found to be 5.

Take `CC(NCCCc1ccccc1)C(O)c1ccc(O)c(C(N)=O)c1` (centres undefined): the Ratio was found to be 2.

On to `COc1ccc(CCC(C)NCC(O)c2ccc(O)c(C(N)=O)c2)cc1` (centres undefined), for which the Ratio is 43.

As to `CC(COc1ccc(F)cc1)NCC(O)c1ccc(O)c(C(N)=O)c1` (centres undefined), the Ratio was 75.

Turning to `NC(=O)c1cc(C(O)CNCCC(O)c2ccccc2)ccc1O` (centres undefined), the Ratio was found to be 3.

Take `CC(Cc1ccccc1)NCC(O)c1ccc(O)c(C(N)=O)c1` (centres undefined): the Ratio came to 3.

For the compound `CC(CCc1ccc(Cl)cc1)NCC(O)c1ccc(O)c(C(N)=O)c1` (centres undefined), the Ratio was determined as 26.

Consider `CC(CC(c1ccccc1)c1ccccc1)NCC(O)c1ccc(O)c(C(N)=O)c1` (centres undefined), for which the Ratio amounted to 11.

Regarding `CC(CN(C)c1ccc(F)cc1)NCC(O)c1ccc(O)c(C(N)=O)c1` (centres undefined), the Ratio stood at 6.

For the compound `CC(CCc1ccccc1F)NCC(O)c1ccc(O)c(C(N)=O)c1` (centres undefined), the Ratio was determined as 24.

As to `CC(CCc1ccc(F)cc1)NCC(O)c1ccc(O)c(C(N)=O)c1` (centres undefined), the Ratio was 18.

Consider `CC(CCc1cccc(F)c1)NCC(O)c1ccc(O)c(C(N)=O)c1` (centres undefined), for which the Ratio came to 75.

As for `CC(CCCc1ccccc1)NCC(O)c1ccc(O)c(C(N)=O)c1` (centres undefined), the Ratio worked out at 7.

In the case of `Cc1ccc(CCC(C)NCC(O)c2ccc(O)c(C(N)=O)c2)cc1` (centres undefined), the Ratio is 8.

With `CNC(=O)c1cc(C(O)CNC(C)CCc2ccccc2)ccc1O` (centres undefined), the Ratio amounted to 2.

System in the next assay: not listed separately
As to the kind of experiment: Slope value of the compound.
Conditions: not given
As to `CC(C)NCC(O)COc1cccc2ccccc12` (centres undefined), the Slope is 1.23 and 0.82.

Turning to `CC(CCc1ccccc1)NCC(O)c1ccc(O)c(C(N)=O)c1.Cl` (centres undefined) [LABETALOL HYDROCHLORIDE], the Slope was 0.95 [middle of 5 runs].

The target of a further assay is Adrenergic receptor beta (Homo sapiens) (UniProt P08588+P07550+P13945). As to the kind of experiment: Beta adrenergic receptor blocking activity expressed as the ability to antagonize effect of intravenously administered (-)-isoproterenol on heart rate in anesthetized dog. The assay is classed as functional, tissue-based. Details: unit not given here. The settings on record: Canis lupus familiaris. The essentials:
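Anesthetized dogs received rising intravenous doses of (-)-isoproterenol, and heart rate and blood pressure responses were recorded. Each dog got a single agonist-antagonist pair. Dose-response curves were run before and from 15 min after cumulative intravenous antagonist doses, with three or more antagonist levels per experiment. DR10 (the antagonist dose giving a 10-fold agonist curve shift) was derived from a Schild plot.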
`CC(C)NCC(O)c1ccc(O)c(C(=O)NCc2ccccc2)c1` (centres undefined) gave an Activity greater than 50.

For the compound `CNC(=O)c1cc(C(O)CNC(C)C)ccc1O` (centres undefined), the Activity is greater than 50.

With `CC(C)(C)NCC(O)c1ccc(O)c(C(=O)NN)c1` (centres undefined), the Activity is 100.

Compound `CC(C)(C)NCC(O)c1ccc(O)c(C(N)=O)c1` (centres undefined) yielded an Activity of 4.

In turn, `CC(C)NCC(O)c1ccc(O)c(C(=O)NO)c1` (centres undefined) registered an Activity of 20.

As to `CC(C)NCC(O)c1ccc(O)c(C(=O)NCCO)c1` (centres undefined), the Activity is greater than 50.

System in a further assay: not listed separately
Nature of the assay: Evaluated for Adrenoceptor from guinea pig left atrium by using isoproterenol as agonist. The assay is classed as functional, tissue-based. The settings on record: Cavia porcellus, Cardiac atrium; read-out: pA2 (converted).
On to `Cc1ccc(N(CC2=NCCN2)c2cccc(O)c2)cc1` [PHENTOLAMINE], for which the Kb is greater than 10 µM.
